Data published in PubChem BioAssay.
Active and inactive are the calls of the source.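 How the source made its calls, unless noted: active means inhibition of the reporter signal at or above 50%; inactive means inhibition below 50%.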

Experiments:
[1] = inhibitors of TNFa-induced NFkB p65 translocation, primary screen, imaging, HUVEC, MLSMR starter and 10KST1 sets (AID 438;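 active means inhibition above 20% together with a positive visual image hit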;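 further: compound added about 3h40 before a 20 min TNFalpha stimulation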;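 on inhibition: signal is the nuclear over cytoplasmic p65 intensity ratio per well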); settings: HUVEC TNFa-induced p65 nuclear translocation; cell count: measured here: nuclei count (cytotoxicity indicator), at 2.08 µM; inhibition: at 2 µM, stronger effect = higher value, 0% TNFa-plus-vehicle, 100% no-TNFa wells
[2] = reduction of polyQ htt aggregates in cells – imaging, exon1htt(103Q)mCFP cells, high-content imaging, primary screen (AID 483;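 active means visual image review flags a hit and inhibition of aggregation exceeds 20%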;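 further: compound exposure lasted 3 days before fixation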;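 on nuclei count: percent of the per-plate median nuclei count of sample wells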); settings: exon1htt(103Q)mCFP cell line, aggregate imaging, at 2 µM; inhibition of aggregation: stronger effect = higher value; nuclei count: measured here: cell count, toxicity
[3] = endothelial E-selectin expression blockers – imaging, HUVEC, immunofluorescence, MLSMR starter and 10KST1 sets, primary screen (AID 487;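 active means visually confirmed hit in the image check and inhibition above 20%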;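 on inhibition: signal is fraction of cell area covered by stained E-selectin grains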;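 on nuclei count: 100% = median nuclei count of all wells on the same plate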); settings: HUVEC TNFalpha-induced E-selectin immunofluorescence imaging, at 2 µM; inhibition: stronger effect = higher value; nuclei count: measured here: cell number, toxicity
[4] = target: Voltage-gated potassium channel subunit beta-2 (Rattus norvegicus) (UniProt P62483); assay: inhibitors of rat Kvbeta2 reductase activity – biochemical, NADPH fluorescence, primary screen (AID 622;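 active means fluorescence slope higher than the sample average by over 3 SD, cut at about -0.22 in these data, passing the limit was not always enough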;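 further: slope of raw intensity against log time taken from 70 to 1610 s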); settings: recombinant KvBeta, 4-cyanobenzaldehyde reduction, at 10 µM, stronger effect = higher value
[5] = target: Voltage-gated potassium channel subunit beta-2 (Rattus norvegicus) (UniProt P62483); assay: enhancers of rat Kvbeta2 NADPH turnover – biochemical, NADPH fluorescence, primary screen (AID 623;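 active means NADPH fluorescence slope more negative than the mean of all samples by about 3 SD, 99.7% confidence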;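 further: fluorescence intensity change per second fitted from 20 to 320 s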); settings: Recombinant KvBeta, NADPH fluorescence decrease slope, 10 min; at 10 µM; stronger effect = lower value
[6] = target: Muscarinic acetylcholine receptor M4 (Homo sapiens) (UniProt P08173); assay: M4-linked GIRK flux change, two-sided – cell-based, HEK293 M4/GIRK, thallium flux, BTC-AM, M4 allosteric agonist project, primary screen (AID 625;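 active means fluorescence slope after compound addition differing from the mean of all tested samples at 99.7% confidence, mostly higher but some lower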;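 further: thallium influx through GIRK channels coupled to M4 in HEK293 cells with BTC-AM dye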); settings: at 10 µM, actives lie on both sides
Outline: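 System: HEK293 cells with M4 receptor and GIRK channels | Incubation: Cells overnight at 37 °C, BTC-AM loading 1 h, reads 2 min total | Technique: Kinetic BTC-AM fluorescence sampled at 1 Hz, 10 s pre-addition baseline | Measure: Post-addition slope, 15–24 s, of baseline-normalized fluorescence | Control set: Carbachol positive, DMSO negative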

[7] = blockers of RIG-like receptor reporter activation – cell-based, Sendai virus stimulus, luciferase, 10K MLSCN set, TLR/RLR signaling modifier project, primary screen (AID 602276;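 active means inhibition at or above 50% at 10 µM; inactive means inhibition below 50%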;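 further: firefly luciferase from ISG56 promoter only with Renilla not read in this screen; 0% = Sendai virus plus DMSO and 100% = medium plus DMSO without virus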); settings: HEK293 RL24 IRF3 luciferase reporter, at 10 µM, stronger effect = higher value
[8] = TLR3 IRF3 reporter activation blockers – cell-based, poly I:C stimulus, luciferase, 10K MLSCN set, primary screen (AID 602277); settings: HEK293-TLR3 RL24 IRF3 luciferase reporter, at 10 µM, stronger effect = higher value

Sequence of Voltage-gated potassium channel subunit beta-2 (Rattus norvegicus) (P62483 whole entry, looked up): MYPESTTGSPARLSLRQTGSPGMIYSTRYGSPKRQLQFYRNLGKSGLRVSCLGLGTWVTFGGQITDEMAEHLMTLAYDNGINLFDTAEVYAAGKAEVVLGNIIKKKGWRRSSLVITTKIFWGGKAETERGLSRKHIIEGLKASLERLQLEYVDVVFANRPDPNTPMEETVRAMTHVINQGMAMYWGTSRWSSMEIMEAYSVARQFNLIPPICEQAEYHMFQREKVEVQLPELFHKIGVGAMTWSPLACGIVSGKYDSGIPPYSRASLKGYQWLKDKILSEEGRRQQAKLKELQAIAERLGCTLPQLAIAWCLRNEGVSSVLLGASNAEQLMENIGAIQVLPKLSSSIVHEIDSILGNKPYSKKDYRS
Sequence of Muscarinic acetylcholine receptor M4 (Homo sapiens) (P08173 whole entry, looked up): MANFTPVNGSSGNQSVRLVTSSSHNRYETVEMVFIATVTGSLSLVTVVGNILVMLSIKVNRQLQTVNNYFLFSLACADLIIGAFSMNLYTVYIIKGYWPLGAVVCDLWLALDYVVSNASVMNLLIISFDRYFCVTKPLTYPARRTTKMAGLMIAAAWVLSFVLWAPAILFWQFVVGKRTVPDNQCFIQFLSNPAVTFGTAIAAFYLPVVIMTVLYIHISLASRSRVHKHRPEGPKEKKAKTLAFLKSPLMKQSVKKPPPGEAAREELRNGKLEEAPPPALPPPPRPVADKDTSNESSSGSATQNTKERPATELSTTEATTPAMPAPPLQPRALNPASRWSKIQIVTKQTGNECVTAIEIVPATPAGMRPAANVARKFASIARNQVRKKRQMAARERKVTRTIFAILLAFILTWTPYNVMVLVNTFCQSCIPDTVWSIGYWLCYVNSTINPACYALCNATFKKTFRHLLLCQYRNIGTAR

SMILES	cell count [1]	inhibition [1]	inhibition of aggregation [2]	nuclei count [2] [%]	inhibition [3]	nuclei count [3] [%]	fluorescence slope [4]	NADPH fluorescence slope [5]	fluorescence slope [6]	inhibition [7]	inhibition [8]
COCc1cc(C)c2c(N)c(C#N)sc2n1	549	2.2% (inactive)	-26% (inactive)	60.8	22.2% (inactive)	108	-0.324 (inactive)	2.3e-06 (inactive)	0.00504 (inactive)	-19.7% (inactive)	-33.5% (inactive)
CCOC(=O)N1CCC(NC(=O)c2ccc(OC)c(CN3CC(=O)N4CCCC4C3=O)c2)CC1 (stereo not drawn)	532	-18.9% (inactive)	2.9% (inactive)	98	-71.7% (inactive)	94.9	-0.447 (inactive)	-4.9e-05 (inactive)	0.00582 (inactive)	13.2% (inactive)	24.9% (inactive)
COc1cccc(OCCOCCN(C)CCO)c1	313	1.5% (inactive)	19.1% (inactive)	85.9	41.3% (inactive)	88.1	-0.532 (inactive)	-2.5e-05 (inactive)	0.00575 (inactive)	-3.56% (inactive)	14.6% (inactive)
COC(=O)c1ccccc1NC(=O)Nc1cc(C)cc(C)n1	205	0.9% (inactive)	-2.4% (inactive)	71.9	10.8% (inactive)	140	-0.504 (inactive)	-2.5e-05 (inactive)	0.00537 (inactive)	6.32% (inactive)	99% (active)
CCN(CC)C(=O)CSc1nc2ccc(NC(=O)CSc3nccn3C)cc2s1	729	-2.4% (inactive)	-36.9% (inactive)	116	19.3% (inactive)	94.3	-0.577 (inactive)	-1.3e-05 (inactive)	0.00661 (inactive)	-9.79% (inactive)	-19.1% (inactive)
Cc1ccc(Oc2ccc(-c3nc(N)nc(N)n3)cc2)cc1	366	-6% (inactive)	9% (inactive)	105	-62.6% (inactive)	125	-0.547 (inactive)	-2.9e-05 (inactive)	0.00425 (inactive)	7.07% (inactive)	11.6% (inactive)
CCC(C)c1ccc(NC(=O)C2CC2)cc1 (stereo not drawn)	466	-11.6% (inactive)	-13.6% (inactive)	110	-74.9% (inactive)	118	-0.569 (inactive)	-4.3e-05 (inactive)	0.00602 (inactive)	-20.4% (inactive)	-80.1% (inactive)
Cc1cc(=O)[nH]c2c1cnn2Cc1ccccc1	270	3.9% (inactive)	13.6% (inactive)	79.2	-37.7% (inactive)	104	-0.483 (inactive)	-6.1e-05 (inactive)	0.00447 (inactive)	13.7% (inactive)	15.7% (inactive)
O=C(CN1C(=O)CCSc2ccccc21)Nc1ccc2c(c1)OCO2	700	-1.6% (inactive)	31.4% (inactive)	91.2	-215% (inactive)	111	-0.474 (inactive)	-2.4e-05 (inactive)	0.00631 (inactive)	12.5% (inactive)	23.4% (inactive)
CCCn1nnnc1SCC(=O)c1ccc2c(c1)OCCO2	571	2.6% (inactive)	-22.6% (inactive)	120	34% (inactive)	101	-0.441 (inactive)	0.000111 (inactive)	0.00722 (inactive)	-31.3% (inactive)	-69.8% (inactive)
O=c1[nH]c2c(s1)C(c1ccco1)C1C3CCC(C3)C1S2 (stereo not drawn)	220	9.2% (inactive)	12.3% (inactive)	89.5	-32.2% (inactive)	108	-0.574 (inactive)	-4.2e-05 (inactive)	0.00506 (inactive)	12.1% (inactive)	26.3% (inactive)
CCSc1nnc(NC(=O)c2nn(C(C)C)c(=O)c3ccccc23)s1	221	3.9% (inactive)	15.4% (inactive)	71.5	31.6% (inactive)	94	-0.408 (inactive)	-0.000337 (inactive)	0.00464 (inactive)	9.39% (inactive)	11.7% (inactive)
CN(CC(=O)N1CCN(C2CCCCC2)CC1)S(=O)(=O)c1cccc2nsnc12	367	0.8% (inactive)	-4.6% (inactive)	102	36% (inactive)	94.6	-0.379 (inactive)	8e-05 (inactive)	0.00544 (inactive)	13% (inactive)	28.3% (inactive)
CCn1c(SCC(N)=O)nc2c1c(=O)n(C)c(=O)n2C	226	4.9% (inactive)	20.7% (inactive)	80.1	-57.2% (inactive)	152	-0.422 (inactive)	2.5e-05 (inactive)	0.00578 (inactive)	17.5% (inactive)	21.1% (inactive)
CCN(CC)C(=O)C1=C(C)NC(=O)NC1c1c(F)cccc1Cl (stereo not drawn)	410	-7.5% (inactive)	-3.7% (inactive)	116	-73.9% (inactive)	122	-0.521 (inactive)	-0.000194 (inactive)	0.00392 (inactive)	7.67% (inactive)	10.6% (inactive)
O=C(COn1nnc2ccc(C(F)(F)F)cc21)Nc1nnc(-c2ccccc2)o1	704	-3.6% (inactive)	-0.6% (inactive)	110	108% (active)	80.2	-0.503 (inactive)	-0.000163 (inactive)	0.005 (inactive)	2.7% (inactive)	10.1% (inactive)
CC(=O)Nc1ccc(NC(=O)c2ccccc2F)cc1	345	-4.6% (inactive)	1.3% (inactive)	102	-14.4% (inactive)	116	-0.556 (inactive)	-1.7e-05 (inactive)	0.00528 (inactive)	-10.5% (inactive)	-55% (inactive)
O=C(NCCc1ccccc1)C1CCN(S(=O)(=O)N2CCC3(CC2)OCCO3)CC1	715	0.2% (inactive)	-7.7% (inactive)	111	16.5% (inactive)	104	-0.544 (inactive)	-4.5e-05 (inactive)	0.00522 (inactive)	21.6% (inactive)	20.5% (inactive)
O=C(CSc1nnc(-c2cccs2)o1)N1CCOCC1	280	-13.9% (inactive)	-11.6% (inactive)	88.7	-6.3% (inactive)	118	-0.539 (inactive)	-3.4e-05 (inactive)	0.0054 (inactive)	-8.48% (inactive)	-10.8% (inactive)
COc1cccc(CNc2cccc3cccnc23)c1O	477	5% (inactive)	19.2% (inactive)	79.7	-165% (inactive)	122	-0.564 (inactive)	-7.6e-05 (inactive)	0.00309 (inactive)	13% (inactive)	8.77% (inactive)
Cc1[nH]c(=O)[nH]c(=O)c1S(=O)(=O)N1CCN(c2cccc(Cl)c2)CC1	799	4.2% (inactive)	-23.7% (inactive)	104	-160% (inactive)	126	-0.567 (inactive)	-1.8e-05 (inactive)	0.0059 (inactive)	-13.2% (inactive)	-11.6% (inactive)
O=C1CS/C(=N\C(=O)N2c3ccccc3Sc3ccccc32)N1	373	8% (inactive)	28.4% (inactive)	87.6	-22.3% (inactive)	128	-0.523 (inactive)	-5.6e-05 (inactive)	0.00677 (inactive)	12% (inactive)	27.5% (inactive)
COc1ccc(N2CCN(C(=O)CSc3nnc4n3C(C)(C)Cc3ccccc3-4)CC2)cc1	548	7.7% (inactive)	-9.9% (inactive)	104	-14.4% (inactive)	104	-0.572 (inactive)	-3.1e-05 (inactive)	0.00723 (inactive)	4.92% (inactive)	-6.84% (inactive)
CC(C)=CCCC(C)NC(=O)NC1CCCCC1 (stereo not drawn)	227	-9.6% (inactive)	-23.2% (inactive)	91.1	-50.8% (inactive)	87	-0.546 (inactive)	-2.7e-05 (inactive)	0.00495 (inactive)	-0.0287% (inactive)	-0.553% (inactive)
CC(=O)c1cccc(NC(=O)N2CCCC2C(=O)NCc2ccc(C)cc2)c1 (stereo not drawn)	537	-4.9% (inactive)	6.2% (inactive)	102	-6.3% (inactive)	120	-0.216 (inactive)	-5.5e-06 (inactive)	0.00664 (inactive)	14.1% (inactive)	23.1% (inactive)
Cc1ccc(CNC(=O)C2CCN(S(=O)(=O)c3c(C)noc3C)CC2)cc1	475	4.8% (inactive)	14% (inactive)	91.5	-2.1% (inactive)	104	-0.493 (inactive)	8.6e-05 (inactive)	0.00571 (inactive)	-1.36% (inactive)	6.94% (inactive)
CCCc1cc(C(N)=O)c(NC(=O)c2ccco2)s1	356	-5.6% (inactive)	2.7% (inactive)	97.2	-45% (inactive)	111	-0.54 (inactive)	-5.6e-05 (inactive)	0.00337 (inactive)	-0.517% (inactive)	-22.9% (inactive)
Cc1nc(NCCNC(=O)c2ccco2)c2c(C)c(C)sc2n1	803	-4.2% (inactive)	-8.7% (inactive)	136	-34.1% (inactive)	117	-0.548 (inactive)	1.6e-05 (inactive)	0.00498 (inactive)	12.1% (inactive)	6.83% (inactive)
